The record followed here is ChEMBL document CHEMBL3351343, “Synthesis and biological evaluation of novel sigma-1 receptor antagonists based on pyrimidine scaffold as agents for treating neuropathic pain” (J Med Chem, 2014).

Data set [1] has as its system Mus musculus. The experiment in a line: Toxicity in Kun Ming mouse at 20 to 80 mg/kg, ip measured after 30 to 120 mins by rotarod test. It is filed as organism-based. Further details: route intraperitoneal. To be noted: in vivo. In short, it runs like this:
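Rotarod test in Kun Ming mice pretrained to stay 300 s at 10 rpm. Latency to fall from drum turning at 10 rpm measured 30, 60, 90 and 120 min after ip dosing; 8–10 mice per group.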
(In general: In the rotarod test animals must keep their balance on a rotating rod.)

Data set [2] deals with Adrenergic receptor alpha-1 (Rattus norvegicus) (UniProt P15823+P23944+P43140). The experiment in a line: Displacement of [3H]-prazosin from rat cerebral cortex adrenergic alpha-1 receptor at 1 uM after 60 mins by liquid scintillation counting analysis. It is filed as tissue-based. For orientation: Loss of bound radioactivity is the signal in a displacement assay; it reports binding, not function.

The subject of the next data set is Rattus norvegicus. The data set is described as follows: Antineuropathic pain activity in po dosed Sprague-Dawley rat chronic constriction injury model assessed as inhibition of mechanical allodynia measured on day 15 relative to sham-treated control. It is filed as functional. In short, it runs like this: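 Sprague-Dawley rats, sciatic nerve chronic constriction injury (four loose 4-0 silk ligatures, chloral hydrate anaesthesia); sham has nerve exposed without ligation. Model confirmed on day 14. Oral dosing in 0.5% methylcellulose, 10 mL/kg, twice daily on days 15–18. Read after first dose (day 15) and last dose (day 18). Von Frey withdrawal threshold and radiant-heat plantar withdrawal latency (30 s cutoff), each paw sampled four times and averaged; 10 rats/group.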

For data set [3], the target named is T1, 5-hydroxytryptamine receptor 1A (Rattus norvegicus) (UniProt P19327).
T1 sequence (whole entry): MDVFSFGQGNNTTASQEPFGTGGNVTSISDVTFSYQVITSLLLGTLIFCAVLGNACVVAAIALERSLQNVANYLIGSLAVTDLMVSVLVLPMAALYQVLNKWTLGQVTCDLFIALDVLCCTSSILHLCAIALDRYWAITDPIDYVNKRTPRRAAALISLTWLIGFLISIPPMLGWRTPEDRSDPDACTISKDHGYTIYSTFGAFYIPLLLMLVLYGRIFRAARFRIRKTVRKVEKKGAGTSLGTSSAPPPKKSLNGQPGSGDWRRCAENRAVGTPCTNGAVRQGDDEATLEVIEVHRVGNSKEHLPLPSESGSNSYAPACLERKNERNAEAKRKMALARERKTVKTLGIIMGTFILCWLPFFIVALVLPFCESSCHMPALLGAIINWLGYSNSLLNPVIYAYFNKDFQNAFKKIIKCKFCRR
The data set is described as follows: Displacement of [3H]-8-OH-DPAT from rat cerebral cortex 5-HT1A receptor at 1 uM after 30 mins by liquid scintillation counting analysis. It is filed as tissue-based.

The target in data set [4] is Sodium channel protein type 9 subunit alpha (Homo sapiens) (UniProt Q15858). The data set is described as follows: Inhibition of from human Nav 1.7 channel expressed in HEK293 cells at 1 uM after 5 mins by electrophysiological analysis. It is filed as cell-based.
Chain of Sodium channel protein type 9 subunit alpha (Homo sapiens) (Q15858 whole entry, looked up): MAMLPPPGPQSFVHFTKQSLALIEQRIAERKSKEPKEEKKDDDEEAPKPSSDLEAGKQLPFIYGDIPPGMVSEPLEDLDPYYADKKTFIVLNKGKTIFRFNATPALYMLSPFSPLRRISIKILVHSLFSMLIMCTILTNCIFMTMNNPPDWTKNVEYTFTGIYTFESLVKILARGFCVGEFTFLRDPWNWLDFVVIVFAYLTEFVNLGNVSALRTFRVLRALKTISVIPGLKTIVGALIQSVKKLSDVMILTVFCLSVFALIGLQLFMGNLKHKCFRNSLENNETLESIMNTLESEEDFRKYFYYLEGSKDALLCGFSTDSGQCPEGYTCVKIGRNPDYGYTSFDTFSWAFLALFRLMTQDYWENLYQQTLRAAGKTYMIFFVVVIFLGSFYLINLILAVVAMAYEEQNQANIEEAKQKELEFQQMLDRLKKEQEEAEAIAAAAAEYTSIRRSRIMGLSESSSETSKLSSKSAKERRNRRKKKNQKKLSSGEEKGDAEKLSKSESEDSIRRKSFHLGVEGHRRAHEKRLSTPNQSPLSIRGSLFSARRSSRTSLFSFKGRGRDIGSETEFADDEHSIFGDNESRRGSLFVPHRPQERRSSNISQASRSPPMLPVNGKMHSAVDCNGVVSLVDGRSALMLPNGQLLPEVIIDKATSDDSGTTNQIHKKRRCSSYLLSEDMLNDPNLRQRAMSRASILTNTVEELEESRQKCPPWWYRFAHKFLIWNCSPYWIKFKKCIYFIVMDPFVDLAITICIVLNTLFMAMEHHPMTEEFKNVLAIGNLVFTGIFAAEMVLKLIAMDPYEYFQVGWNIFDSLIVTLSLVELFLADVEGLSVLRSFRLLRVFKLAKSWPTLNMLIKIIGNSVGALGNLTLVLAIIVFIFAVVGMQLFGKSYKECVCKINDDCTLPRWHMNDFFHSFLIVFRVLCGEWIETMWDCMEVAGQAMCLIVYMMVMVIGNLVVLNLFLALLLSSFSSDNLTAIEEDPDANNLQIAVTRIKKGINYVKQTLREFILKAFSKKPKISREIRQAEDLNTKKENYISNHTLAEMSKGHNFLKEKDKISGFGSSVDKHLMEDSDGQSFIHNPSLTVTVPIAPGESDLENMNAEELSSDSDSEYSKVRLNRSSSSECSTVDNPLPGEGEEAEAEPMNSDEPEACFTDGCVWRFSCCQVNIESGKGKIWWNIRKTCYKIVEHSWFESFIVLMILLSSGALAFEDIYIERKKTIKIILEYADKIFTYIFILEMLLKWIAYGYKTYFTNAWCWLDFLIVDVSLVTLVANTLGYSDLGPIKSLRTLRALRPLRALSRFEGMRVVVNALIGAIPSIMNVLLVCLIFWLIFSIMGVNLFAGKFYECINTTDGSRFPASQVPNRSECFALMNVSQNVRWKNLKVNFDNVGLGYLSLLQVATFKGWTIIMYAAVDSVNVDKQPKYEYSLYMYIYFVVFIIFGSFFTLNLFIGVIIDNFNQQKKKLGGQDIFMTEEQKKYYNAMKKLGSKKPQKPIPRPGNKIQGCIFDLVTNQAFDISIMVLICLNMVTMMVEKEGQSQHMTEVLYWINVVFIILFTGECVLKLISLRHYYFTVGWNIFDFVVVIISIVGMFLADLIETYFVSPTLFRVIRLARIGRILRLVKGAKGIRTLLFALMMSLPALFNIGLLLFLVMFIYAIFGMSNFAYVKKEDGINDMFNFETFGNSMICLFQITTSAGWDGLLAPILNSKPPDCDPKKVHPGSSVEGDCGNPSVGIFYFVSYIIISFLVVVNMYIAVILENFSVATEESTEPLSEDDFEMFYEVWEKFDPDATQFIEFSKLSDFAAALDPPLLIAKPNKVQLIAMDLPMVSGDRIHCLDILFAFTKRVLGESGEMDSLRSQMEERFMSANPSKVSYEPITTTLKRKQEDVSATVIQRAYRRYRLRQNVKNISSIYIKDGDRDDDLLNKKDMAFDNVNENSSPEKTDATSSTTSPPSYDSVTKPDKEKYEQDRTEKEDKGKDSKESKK
Data set [5] deals with Transient receptor potential cation channel subfamily V member 1 (Homo sapiens) (UniProt Q8NER1). The experiment in a line: Inhibition of from human TRPV-1 channel expressed in HEK293 cells at 1 uM after 5 mins by electrophysiological analysis. It is filed as cell-based.
Chain of Transient receptor potential cation channel subfamily V member 1 (Homo sapiens) (Q8NER1 whole entry): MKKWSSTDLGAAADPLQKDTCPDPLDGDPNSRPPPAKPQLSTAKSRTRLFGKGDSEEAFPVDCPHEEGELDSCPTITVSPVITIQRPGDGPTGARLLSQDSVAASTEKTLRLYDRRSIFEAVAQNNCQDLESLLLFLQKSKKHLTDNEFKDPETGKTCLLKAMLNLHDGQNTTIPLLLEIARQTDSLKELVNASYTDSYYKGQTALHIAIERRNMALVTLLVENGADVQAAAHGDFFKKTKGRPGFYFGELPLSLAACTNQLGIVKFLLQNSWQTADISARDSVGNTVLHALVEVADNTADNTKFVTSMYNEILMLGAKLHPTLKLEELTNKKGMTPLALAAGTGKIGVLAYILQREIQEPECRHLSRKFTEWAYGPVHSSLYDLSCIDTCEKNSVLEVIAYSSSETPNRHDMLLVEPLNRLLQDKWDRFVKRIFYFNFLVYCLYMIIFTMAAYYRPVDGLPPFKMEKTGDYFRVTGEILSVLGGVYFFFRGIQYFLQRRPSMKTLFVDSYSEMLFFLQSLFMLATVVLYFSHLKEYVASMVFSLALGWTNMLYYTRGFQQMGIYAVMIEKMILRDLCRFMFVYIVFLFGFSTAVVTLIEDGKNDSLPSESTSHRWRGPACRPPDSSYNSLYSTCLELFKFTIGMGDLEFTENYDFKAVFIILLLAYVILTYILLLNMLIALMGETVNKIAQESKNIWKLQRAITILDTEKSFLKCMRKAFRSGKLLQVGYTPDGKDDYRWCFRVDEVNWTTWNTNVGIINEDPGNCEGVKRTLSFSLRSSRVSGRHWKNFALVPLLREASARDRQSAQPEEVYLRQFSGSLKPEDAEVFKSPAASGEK
Data set [6] relates to Mus musculus. The experiment in a line: Antinociceptive activity in Kun Ming mouse pain model assessed as reduction in licking and biting time during phase-2 at 80 mg/kg, ip administered 15 mins prior to formalin challenge relative to vehicle-treated control. To be noted: route intraperitoneal. It is filed as functional. The procedure, abridged:
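Kun Ming mice (20 ± 2.0 g), 10–12 per group, given vehicle (30% PEG 400) or drug ip at 10 mL/kg 15 min before intraplantar formalin. Time spent licking or biting the injected paw scored at 0–5 min (phase I) and 15–45 min (phase II). Effect (%) = (LTV − LTD)/LTV × 100.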

The target of data set [7] is Glutamate NMDA receptor (Rattus norvegicus) (UniProt P35439+Q00959+Q00960+Q00961+Q62645+Q8VHN2+Q9R1M7). The data set is described as follows: Displacement of [3H]-glycine from rat hippocampal membrane NMDA receptor at 1 uM after 30 mins by liquid scintillation counting analysis.
Data set [8] in a line: AUC (0 to 24 hrs) in Sprague-Dawley rat at 16 mg/kg, iv by HPLC/MS/MS analysis. To be noted: plasma.

In the case of `Cc1nc(-c2ccc(Cl)cc2)nc(OCCCN2CCCCC2)c1Cl`, the Activity entry with Mus musculus [1] is “Non-toxic”. For the same compound, the inhibition in [2] was below 50%; in the data set on Rattus norvegicus, “Dose-dependent effect”; in data set [3], below 50%; in [4] it was below 50%; in data set [5], below 50%; in [7], below 50%. In addition, in the data set on Rattus norvegicus (360 h), the ED50 was found to be 58.2 mg/kg. Further, the Time in the data set on Mus musculus [6] was 37.41 s. Further, the AUC(0-t) at 24 h in [8] is 3300 ng·h/mL.

What is called inhibition is the relative decrease from the control value, in per cent. The term ED50 denotes the midpoint of the dose-response relation. Broadly, the AUC(0-t) is the area under the concentration-time curve up to a stated or last time point. The low end stands for low exposure, the high end for high exposure.
